DNA FID counter = displaces DNA intercalator in HCV helicase counter-screen | DNA fluorescent intercalator displacement, fluorescence | inhibition, % at 7.9 µM | 290,000 tested, 0.17% active; in the data active = inhibition above about 37%;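 also: 0% = vehicle and 100% = reference compound; higher means more ethidium bromide displaced from hairpin DNA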
TMEM16A act = mouse TMEM16A channel activation, primary screen. AID 623877. B-score at 10 µM. 340,000 tested, 0.3% active. Q8BHY3. HEK293 TMEM16A/YFP-H148Q/I152L, iodide quench fluorescence; stronger effect = lower value;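 active = fluorescence-ratio B-score plate-corrected deviation score at least 3 library SD below zero, with starting fluorescence score within 5 deviations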;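 also: channel opened by trigger with iodide after compound preincubation; score built on the fluorescence ratio of max minus min over baseline; more negative score means more quench and so TMEM16A activation or potentiation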
Target sequence (Q8BHY3 whole entry, looked up): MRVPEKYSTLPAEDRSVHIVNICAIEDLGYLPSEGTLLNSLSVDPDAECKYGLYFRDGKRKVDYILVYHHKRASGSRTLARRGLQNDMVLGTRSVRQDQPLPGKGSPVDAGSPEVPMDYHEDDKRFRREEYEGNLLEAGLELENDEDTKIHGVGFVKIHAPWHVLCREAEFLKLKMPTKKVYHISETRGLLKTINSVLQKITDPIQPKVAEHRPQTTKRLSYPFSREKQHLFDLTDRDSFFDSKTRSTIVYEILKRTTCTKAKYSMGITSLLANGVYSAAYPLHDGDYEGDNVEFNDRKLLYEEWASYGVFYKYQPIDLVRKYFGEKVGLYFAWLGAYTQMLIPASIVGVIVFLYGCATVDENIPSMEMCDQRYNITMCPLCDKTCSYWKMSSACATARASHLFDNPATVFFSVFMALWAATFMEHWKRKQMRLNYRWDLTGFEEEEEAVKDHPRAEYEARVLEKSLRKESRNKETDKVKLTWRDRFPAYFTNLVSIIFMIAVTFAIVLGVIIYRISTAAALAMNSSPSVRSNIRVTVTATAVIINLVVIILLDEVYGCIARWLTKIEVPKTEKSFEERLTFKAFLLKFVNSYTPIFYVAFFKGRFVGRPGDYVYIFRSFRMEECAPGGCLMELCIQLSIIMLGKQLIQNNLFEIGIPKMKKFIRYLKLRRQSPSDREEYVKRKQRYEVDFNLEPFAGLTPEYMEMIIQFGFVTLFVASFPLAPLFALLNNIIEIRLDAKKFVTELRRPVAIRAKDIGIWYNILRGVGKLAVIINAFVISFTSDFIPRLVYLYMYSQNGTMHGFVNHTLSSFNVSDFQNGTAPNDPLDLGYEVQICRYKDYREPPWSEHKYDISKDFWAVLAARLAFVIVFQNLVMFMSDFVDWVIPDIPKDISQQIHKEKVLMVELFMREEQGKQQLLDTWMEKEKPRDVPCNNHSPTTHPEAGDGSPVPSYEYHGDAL
Apaf1 inhib = blocks human Apaf-1 apoptosome activity; 330,000 tested, 0.71% active; AID 489030; reconstituted apoptosome caspase-3 activity, DEVD-Rh110 fluorescence; inhibition, % at 20 µM; O14727; active = inhibition of at least 40% at 20 µM;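 also: plate controls were DMSO wells for no effect and DEVD-CHO caspase inhibitor wells for full effect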
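Assay system – apoptosome proteins · Medium – Hepes buffer, pH 7.5 · Also added – cytochrome c with DEVD-Rh110 · Timing – 30 min compound preincubation, 50 min activation, room temperature · Detection – Rh110 fluorescence, excitation 480 nm, emission 540 nm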
UBC13 inh = human UBC13 polyubiquitination inhibition | P61088 | UBC13 polyubiquitin chain formation, TR-FRET | inhibition, % at 20 µM | 330,000 tested, 0.47% active; in the data active = inhibition above about 45%, passing the limit was not always enough
TMEM16A inh = blocks the mouse calcium-activated chloride channel TMEM16A | Q8BHY3 | HEK293 TMEM16A/YFP iodide influx fluorescence, ionomycin | normalized B-score (activity score, 25-100; higher = stronger inhibition) at 10 µM | 310,000 tested, 1.2% active | AID 588511;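 active = ratio plate-corrected score three or more library SD toward inhibition, starting fluorescence score within five deviations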;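 also: score derived from kinetic fluorescence span divided by baseline fluorescence per well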
TMEM16A reconf = re-confirmation of mouse TMEM16A chloride channel inhibitors | 2,300 tested, 39% active | HEK293 TMEM16A/YFP-H148Q, iodide quench fluorescence; ionomycin added to raise cell calcium | inhibition, % at 10 µM | shares compounds with TMEM16A inh | AID 652189;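 active = mean duplicate percent inhibition, scaled so buffer wells are 0 and the reference blocker 100, over three buffer SD above buffer mean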
TMEM16A Ca cntr = alters calcium mobilization in TMEM16A HEK293 cells, counter-screen. 2,300 tested, 2% active. calcium response (% of ionomycin), % at 10 µM. TMEM16A/YFP HEK293, Fluo4 calcium mobilization. shares compounds with TMEM16A inh;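 active = duplicate-averaged calcium signal over 20% of the ionomycin maximum, relative to buffer baseline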;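 also: each well's signal is peak minus trough fluorescence divided by its pre-addition baseline; 0% = buffer wells and 100% = ionomycin wells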
YFP-HEK293 quench = counter-screen for TMEM16A inhibitors: effect in parental YFP-HEK293 cells; iodide YFP quench, ionomycin; 2,300 tested, under 10 active; AID 652233; shares compounds with TMEM16A inh; YFP ratio F(max-min)/F0 at 10 µM;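 active = yellow fluorescent protein signal ratio exceeding the buffer control mean by over 5 SD of those controls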;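 also: ratio is mean of duplicate wells from kinetic YFP trace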
ClC-1 rat inh = rat ClC-1 inhibition, TMEM16A specificity screen; shares compounds with TMEM16A inh; CHO ClC-1-YFP, iodide influx fluorescence quench; iodide control reads 0, buffer control 100; ratio percent, % at 10 µM; 2,300 tested, under 10 active; AID 652236;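 active = duplicate-mean ratio percent above the mean of iodide-only control wells, which defines zero, plus 5 of their SD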;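 also: higher percent means stronger block of ClC-1 iodide influx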
An asterisk follows results filed as active; i = inactive; · = not tested or not shown. A selection: hits, their analogues and other compounds. The true share with any hit is near 2.4%.

SMILES	DNA FID counter	TMEM16A act	Apaf1 inhib	UBC13 inh	TMEM16A inh	TMEM16A reconf	TMEM16A Ca cntr	YFP-HEK293 quench	ClC-1 rat inh
Fc1ccc(-n2nnnc2-c2cnc(-c3cccs3)nc2C(F)(F)F)cc1	-8.1	i	17.8	-1.4	i	·	·	·	·
O=C(NCCCn1cccn1)C1CCC(=O)N(CCc2ccccc2)C1 (stereo not drawn)	-10.4	i	-7.7	5.7	i	·	·	·	·
COc1cccc(OCCN2CCN(c3ncnc4c3cnn4-c3ccccc3)CC2)c1	-19.6	i	33.2	33.5	100*	i	i	-0.883	-9.5
Cc1nc(NC(=O)CSC2=NCCS2)sc1C(=O)N(C)C	-8.0	i	-0.2	6.1	i	·	·	·	·
COc1ccc(O[C@@H]2O[C@H](COC(C)=O)[C@@H](OC(C)=O)[C@H](OC(C)=O)[C@H]2NC(C)=O)cc1	-3.5	i	-4.8	7.5	i	·	·	·	·
CC(=O)Nc1ccc(NC(=O)CSc2ccc3nnc(-c4cccnc4)n3n2)cc1	-8.8	i	-6.5	5.2	i	·	·	·	·
COc1ccccc1-c1cc(C(=O)N/N=C/c2sccc2C)c2ccccc2n1	-6.5	i	6.1	-12.6	i	·	·	·	·
CC1CCN(C(=O)c2[nH]cnc2C(=O)N[C@@H](CCCCNC(=O)OC(C)(C)C)C(=O)OC(C)(C)C)CC1	·	i	19.1	-3.2	100*	i	i	-1.24	-16.0
Cc1ccncc1C(N)=O	-2.4	i	-5.2	4.9	i	·	·	·	·
Cc1ccc(OCC(O)Cn2c(=N)n(Cc3ccccc3)c3ccccc32)cc1 (stereo not drawn)	20.9	i	2.0	19.1	i	·	·	·	·
CCC(C)c1ccccc1N1CC(C(=O)Nc2cc(S(=O)(=O)N3CCOCC3)ccc2OC)CC1=O (stereo not drawn)	-57.2	i	2.6	0.2	i	·	·	·	·
COc1cccc(C(=O)NC(C)c2ccc(-c3ccccc3)cc2)c1OC (stereo not drawn)	-39.3	i	20.9	1.3	25*	24.5%*	i	-1.09	-10.0
O=C1c2ccccc2C(=O)N1Cc1nn2c(-c3ccc(Cl)cc3)nnc2s1	·	i	3.2	-6.2	25*	i	i	-0.962	-3.5
CCOC(=O)c1ccccc1N/C=C/C(=O)c1ccccc1	-45.1	i	14.4	4.9	100*	i	i	-1.15	-11.0
Cc1ccc2nc(SCC(=O)N3CCC(Cc4ccccc4)CC3)nc(=O)n2c1	·	i	18.3	-10.6	100*	16.5%*	i	-1.09	-1.0
COc1cccc2c1C(=O)c1c(O)c3c(c(O)c1C2=O)CC(O)(C(=O)CO)CC3OC1CC(N(C)C)C(O)C(C)O1 (stereo not drawn)	·	i	·	·	·	·	·	·	·
O=C(COC(=O)c1ccc(O)cc1O)NCCN1C(=O)CSC1=O	-6.0	i	6.4	5.9	i	·	·	·	·
O=C(Nc1cccc(S(=O)(=O)c2cccc(NC(=O)c3ccco3)c2)c1)c1ccco1	-18.4	i	-1.3	-6.2	25*	20.5%*	i	-0.907	-13.5
C=C(C)C1Cc2c(C)nn(-c3cccc4ccccc34)c2C1 (stereo not drawn)	-8.3	i	14.8	-0.3	25*	46.0%*	i	-0.912	-9.0
COC(=O)c1cc(Br)c(=O)n(CCc2ccccc2)c1	-4.6	i	-1.7	1.0	i	·	·	·	·
CC(=O)c1c(C)[nH]c(C(=O)CSc2nc3ccc(C)cc3[nH]2)c1C	-8.6	i	12.6	10.5	i	i	i	-0.822	-1.0
Cc1cc(N/N=C/c2ccccc2)nc(NCc2ccccc2)n1	2.2	i	13.6	8.7	i	·	·	·	·
Cc1ccc(NC(=O)CSc2ncnc3ccccc23)cc1S(=O)(=O)N1CCCCCC1	-14.2	i	-6.9	12.3	25*	27.0%*	i	-1.17	-16.0
Nc1c(/C=C2/C=CC(=O)C(O)=C2)c(=O)nc2sc(CC(=O)N3CCCC3)nn12	-28.7	i	3.2	-46.2	i	·	·	·	·
CC(C)Cn1c(N)c(C(=O)COC(=O)CCc2nc3ccccc3s2)c(=O)n(C)c1=O	-39.8	i	-1.7	22.2	100*	21.0%*	i	-0.798	-17.5
SMILES	DNA FID counter	TMEM16A act	Apaf1 inhib	UBC13 inh	TMEM16A inh	TMEM16A reconf	TMEM16A Ca cntr	YFP-HEK293 quench	ClC-1 rat inh
COc1cc(/C=C2\SC(=S)N(CC(=O)O)C2=O)ccc1OC(=O)c1ccco1	-10.6	-5.49*	8.1	-15.8	i	i	i	-1.41	-78.0
Cc1ccc(SCc2ccc(C(=O)N3CCCCC3)cc2)cc1	-45.4	i	13.3	7.7	100*	i	i	-1.1	-5.5
CCOC(=O)c1c(NC(=O)COC(=O)C2CC2C)sc(C)c1C (stereo not drawn)	-11.8	i	16.3	2.2	25*	i	i	-1.08	-5.0
O=S(=O)(NCCOCC(F)(F)C(F)F)c1ccc2oc3ccccc3c2c1	-16.9	i	2.8	4.9	25*	23.5%*	i	-0.916	-12.0
O=C(c1ccc(Cl)cc1)C1CCCN(Cc2cnn(-c3ccccc3)c2)C1 (stereo not drawn)	19.5	i	-5.6	6.2	100*	33.0%*	i	-0.909	-1.5
O=C(c1ccccc1)c1ccc2cc(O)ccc2c1	-1.3	i	15.4	-1.1	25*	i	i	-1.05	-1.5
O=C(CNc1cccc(S(=O)(=O)N2CCCC2)c1)Nc1cccc(Br)c1	·	i	18.6	1.4	25*	16.5%*	i	-0.971	-18.0
COC(=O)CNC(c1ccccc1)c1cc(C)ccc1NC(=O)CNC(=O)OCc1ccccc1 (stereo not drawn)	-16.3	i	29.9	5.6	i	·	·	·	·
Cc1ccc(C(=O)Nc2ccc(OCc3ccccc3)cc2)cc1[N+](=O)[O-]	9.3	i	-5.9	-5.9	25*	i	i	-1.07	-4.5
CC1CCN(S(=O)(=O)c2cccc(C(=O)O)c2)CC1	-3.0	i	-13.8	4.1	100*	i	i	-0.988	-6.5
O=C1NCCN(Cc2cccc(Oc3ccccc3)c2)C1CC(=O)N1CCCO1 (stereo not drawn)	-22.5	i	-1.9	0.8	i	·	·	·	·
COCCCNC(=O)C[C@H]1C[C@H](C(=O)N2CCCCC2)[C@@]2(CCc3ccccc3)c3[nH]c4cc(-c5ccco5)ccc4c3CCN2C1=O	·	·	31.0	·	·	·	·	·	·
CCN(C(=O)COC(=O)c1cnc(C)cn1)C1CCCCC1	-8.1	i	-14.1	-5.1	100*	i	i	-1.19	-0.5
COc1ccc(CNC(=O)C[C@H]2C[C@H](C(=O)N(C(C)C)C(C)C)[C@@]3(C)c4[nH]c5ccc(Cl)cc5c4CCN3C2=O)cc1OC	·	·	28.8	·	·	·	·	·	·
COc1cc(-c2c(NC(=O)c3ccco3)oc3ccccc3c2=O)cc(OC)c1OC	-24.4	i	-6.7	-4.6	i	·	·	·	·
CN1CCN(C(=O)/C(=C/c2ccccc2)c2ccccc2)CC1	0.0	i	-9.8	2.1	25*	i	i	-0.947	-1.5
